# The source made the active and inactive calls. The calls are words filed in the database; no cut-off is given here.
# Legend:
# MCF7 [1] = assay: Cytotoxicity against human MCF7 cells assessed as reduction in cell viability after 4 hrs by MTT assay; assay type: functional, cell-based
# Procedure, shortened: (§1)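 MTT: 10,000–20,000 cells/well attached for 16 h, then washed twice with serum-free RPMI. Treated with 1–200 µM for 4 h, 3 parallel runs per concentration. MTT added for 2 h; medium partly removed and isopropanol added. A590 read. Viability = (A treated − A doxorubicin)/(A medium − A doxorubicin)×100. Mean of three experiments, triplicate wells each.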
# HeLa [2] = assay: Induction of apoptosis in human HeLa cells assessed as change in Bid level at 1 to 3 uM after 24 hrs by Western blot analysis; assay type: functional, cell-based
# Procedure, shortened: (§2)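 Cells were treated at 1, 3 and 5 µM for 24 h at 37 °C. Lysis was in ice-cold Triton X-100 buffer with protease and phosphatase inhibitors; nuclear proteins were extracted separately. Protein was quantified by BCA. Lysates were separated by electrophoresis, transferred to nitrocellulose and blocked in non-fat milk for 1 h. Primary antibody was applied overnight at 4 °C and secondary for 1 h at 28 °C. Detection was by enhanced chemiluminescence.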
# MCF7 [3] = assay: Effect on mitochondrial membrane potential in human MCF7 cells assessed as shift change at 5 uM measured over 4 hrs by Rhodamine 123 dye-based fluorescence assay; assay type: functional, cell-based
# Procedure, shortened: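 Mitochondrial potential: HeLa or MCF-7 cells treated with 5 µM (final) for 1, 2, 4 and 8 h. Rhodamine 123 added, cells incubated 30 min at 37 °C, washed with PBS, and analysed by flow cytometry. Fluorescence histogram shift is compared with control.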
# [4] = biological target: T1, c-Jun N-terminal kinase, JNK (Homo sapiens) (UniProt P45983+P53779+P45984); assay: Activation of JNK phosphorylation in human MCF7 cells assessed as increase in ratio of phosphorylated JNK to total JNK level at 5 uM in presence of JNK inhibitor SP600125 by ELISA; assay type: cell-based
# Procedure, shortened: (§3)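 Cell-based ELISA: HeLa or MCF-7 cells (20×10^3/well) grown overnight at 37 °C, 5% CO2, treated with 5 μM, then fixed and blocked. Probed with rabbit anti-total and anti-phospho P38, JNK or ERK1/2 (1:100), then HRP anti-rabbit IgG. Result is the phospho/total ratio; inhibitor arms use […], […] or SP600125. n=3.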
# MCF7 [5] = assay: Induction of ERK/MAPK signal transduction pathway in human MCF7 cells assessed as increase in c-fos level; assay type: cell-based
# MCF7 [6] = assay: Induction of apoptosis in human MCF7 cells assessed as change in Bcl-2 level at 1 to 3 uM after 24 hrs by Western blot analysis; assay type: functional, cell-based; procedure, shortened: as §2
# HeLa [7] = assay: Induction of apoptosis in human HeLa cells assessed as viable cells at 1 uM after 8 hrs by annexin-V FITC/propidium iodide staining based flow cytometric analysis relative to control; assay type: functional; details: read-out: Activity
# Procedure, shortened: (§4)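 Cells were grown in DMEM with 10% heat-inactivated FBS at 37 °C and 5% CO₂, then plated at 500,000 cells/well in 24-well plates. They were treated from a DMSO stock (DMSO ≤0.1%) for 8, 12 or 16 h. After a PBS wash, cells were resuspended in binding buffer (10 mM HEPES pH 7.4, 2.5 mM CaCl₂, 140 mM NaCl, 0.1% BSA), stained 40 min with FITC-annexin V, then with PI, and run on the flow cytometer immediately. Values are the mean of three independent experiments.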
# MCF7 [8] = assay: Induction of apoptosis in human MCF7 cells assessed as late apoptotic cells at 1 uM after 12 hrs by annexin-V FITC/propidium iodide staining based flow cytometric analysis relative to control; assay type: functional; procedure, shortened: as §4
# MCF7 [9] = assay: Induction of apoptosis in human MCF7 cells assessed as necrotic cells at 1 uM after 12 hrs by annexin-V FITC/propidium iodide staining based flow cytometric analysis relative to control; assay type: functional; procedure, shortened: as §4
# HeLa [10] = assay: Cytotoxicity against human HeLa cells assessed as reduction in cell viability after 4 hrs by MTT assay; assay type: functional, cell-based; procedure, shortened: as §1
# MCF7 [11] = assay: Induction of apoptosis in human MCF7 cells assessed as necrotic cells at 1 uM after 8 hrs by annexin-V FITC/propidium iodide staining based flow cytometric analysis relative to control; assay type: functional; procedure, shortened: as §4
# [12] = biological target: T1, c-Jun N-terminal kinase, JNK (Homo sapiens); assay: Activation of JNK phosphorylation in human HeLa cells assessed as increase in ratio of phosphorylated JNK to total JNK level at 5 uM in presence of JNK inhibitor SP600125 by ELISA; assay type: cell-based; procedure, shortened: as §3
# MCF7 [13] = assay: Induction of apoptosis in human MCF7 cells assessed as effect on Mcl-1 long level at 1 to 3 uM after 24 hrs by Western blot analysis; assay type: functional, cell-based; procedure, shortened: as §2
# HeLa [14] = assay: Induction of caspase-dependent apoptosis in human HeLa cells assessed as activation of caspase-7 at 1 to 3 uM after 24 hrs by Western blot analysis; assay type: functional, cell-based; procedure, shortened: as §2
# [15] = biological target: T1, c-Jun N-terminal kinase, JNK (Homo sapiens); assay: Activation of JNK phosphorylation in human MCF7 cells assessed as increase in ratio of phosphorylated JNK to total JNK level at 5 uM by ELISA; assay type: cell-based; procedure, shortened: as §3
# HeLa [16] = assay: Induction of nitric oxide production in human HeLa cells at 5 uM measured over 8 hrs by Griess reaction based assay relative to control; assay type: functional
# Procedure, shortened: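 Cells seeded at 2×10^6 cells/well for 12 h, then exposed to 1, 5 and 10 μM compound for 8 h at 37 °C. Culture supernatant mixed with Griess reagent (0.002% N-1-naphthyl-ethylenediamine dihydrochloride, 0.5% sulfanilic acid, 14% glacial acetic acid). Nitrite read by absorbance at 550 nm and compared with vehicle group.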
# MCF7 [17] = assay: Induction of apoptosis in human MCF7 cells assessed as viable cells at 1 uM after 12 hrs by annexin-V FITC/propidium iodide staining based flow cytometric analysis relative to control; assay type: functional; details: MCF7, 12 h, read-out: Activity; procedure, shortened: as §4
# SCC-25 = assay: Cytotoxicity against human SCC25 cells assessed as reduction in cell viability after 4 hrs by MTT assay; assay type: functional, cell-based
# HeLa [18] = assay: Induction of apoptosis in human HeLa cells assessed as effect on Mcl-1 long level at 1 to 3 uM after 24 hrs by Western blot analysis; assay type: functional, cell-based; procedure, shortened: as §2
# MCF7 [19] = assay: Induction of caspase-dependent apoptosis in human MCF7 cells assessed as activation of caspase-9 at 1 to 3 uM after 24 hrs by Western blot analysis; assay type: functional, cell-based; procedure, shortened: as §2
# HeLa [20] = assay: Induction of apoptosis in human HeLa cells assessed as early apoptotic cells at 1 uM after 12 hrs by annexin-V FITC/propidium iodide staining based flow cytometric analysis relative to control; assay type: functional; procedure, shortened: as §4
# HeLa [21] = assay: Induction of nitric oxide production in human HeLa cells at 1 uM measured over 8 hrs by Griess reaction based assay relative to control; assay type: functional
# Procedure, shortened: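 Cells were plated at 2×10⁶ cells/well in 24-well plates for 12 h, then treated at 1, 5 and 10 µM for 8 h at 37 °C. Culture supernatant was mixed with Griess reagent (0.002% N-1-naphthylethylenediamine, 0.5% sulfanilic acid, 14% glacial acetic acid). Nitric oxide was quantified by absorbance at 550 nm.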
# HeLa [22] = assay: Induction of apoptosis in human HeLa cells assessed as necrotic cells at 1 uM after 16 hrs by annexin-V FITC/propidium iodide staining based flow cytometric analysis relative to control; assay type: functional; procedure, shortened: as §4
structure (smiles),measurement,setting,value
Cn1cc(/C=N\NC(=O)c2cn(C)c3ccc(Br)cc23)c2ccccc21,Activity,MCF7 [1],Dose-dependent effect
same,IC50,"MCF7 [1]; Homo sapiens, MCF7, 4 h, read-out: IC50",1190 nM
same,Activity,HeLa [2],inactive
same,Activity,MCF7 [3],Active
same,Activity,[4],inactive
same,Activity,MCF7 [5],Active
same,Activity,MCF7 [6],inactive
same,viability at 1 µM,HeLa [7],68.8%
same,Activity,MCF7 [8],35.72%
same,Activity,MCF7 [9],2.61%
same,Activity,HeLa [10],Dose-dependent effect
same,IC50,"HeLa [10]; Homo sapiens, HeLa, 4 h, read-out: IC50",1690 nM
same,Activity,MCF7 [11],0.33%
same,Activity,[12],inactive
same,Activity,MCF7 [13],inactive
same,Activity,HeLa [14],inactive
same,Activity,[15],Active
same,Activity,HeLa [16],42.4%
same,viability at 1 µM,MCF7 [17],40.5%
same,Activity,SCC-25,Dose-dependent effect
same,IC50,"SCC-25; SCC-25, 4 h",10100 nM
same,Activity,HeLa [18],inactive
same,Activity,MCF7 [19],inactive
same,Activity,HeLa [20],33.51%
same,Activity,HeLa [21],29.8%
same,Activity,HeLa [22],1.77%

# Source: ChEMBL document CHEMBL4316598, “Synthesis, antiproliferative and apoptosis induction potential activities of novel bis(indolyl)hydrazide-hydrazone derivatives” (Bioorg Med Chem, 2019)
